# Laboratory results reported in ChEMBL document CHEMBL5705886, “GSK1070916, a potent Aurora B/C kinase inhibitor with broad antitumor activity in tissue culture cells and human tumor xenograft models” (Mol Cancer Ther, 2009).
# Calls of active or inactive are those of the source. The calls are words filed in the database; no cut-off is given here.
# Assays:
# [1] = test system: PC-3; assay: Antiproliferative activity against human PC-3 cells assessed as inhibition of cell viability measured for 6 to 7 days by cell titer glo assay; assay type: functional, cell-based
# How it was run: (§1)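 Cells seeded in recommended growth medium, held overnight at 37°C in 5% CO2, then exposed to serial dilutions of inhibitor for 6–7 d. A time-zero plate was read with CellTiter-Glo at dosing. Luminescent viability read at the end. No-cell wells subtracted as background, data expressed as percent of DMSO control.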
# [2] = test system: SW-620; assay: Antitumor activity in human SW620 cells xenografted in SCID mouse assessed as reduction in tumor growth at 25 to 100 mg/kg, ip administered once daily for 5 consecutive days with 2 days off scheduled for 3 cycles measured upto 60 days; assay type: functional, organism-based; details: dose 25-100 mg/kg, time 60.0 day
# [3] = test system: RL; assay: Antiproliferative activity against human RL cells assessed as inhibition of cell viability measured for 6 to 7 days by cell titer glo assay; assay type: functional, cell-based; how it was run: as §1
# [4] = test system: BV-173; assay: Antiproliferative activity against human BV-173 cells assessed as inhibition of cell viability measured for 6 to 7 days by cell titer glo assay; assay type: functional, cell-based
# How it was run: (§2)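 Tumor lines plated in recommended growth media, overnight at 37°C, 5% CO2, then given serial dilutions; a T=0 plate read with CellTiter-Glo at dosing. After 6–7 d of exposure, viability read by CellTiter-Glo luminescence. No-cell wells subtracted, data expressed as % of DMSO control.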
# [5] = test system: ML-2; assay: Antiproliferative activity against human ML-2 cells assessed as inhibition of cell viability measured for 6 to 7 days by cell titer glo assay; assay type: functional, cell-based
# How it was run: (§3)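 Cells seeded in recommended growth medium, incubated overnight at 37°C in 5% CO2, then exposed to serial dilutions of inhibitor for 6–7 d. A parallel plate was read with CellTiter-Glo at compound addition as a T=0 value. The luminescent viability readout had no-cell background subtracted and was expressed as % of DMSO control.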
# [6] = test system: HCT-116; assay: Antiproliferative activity against human HCT-116 cells assessed as inhibition of cell viability measured for 6 to 7 days by cell titer glo assay; assay type: functional, cell-based; how it was run: as §2
# [7] = test system: MHH-PREB-1; assay: Antiproliferative activity against human MHH-PREB-1 cells assessed as inhibition of cell viability measured for 6 to 7 days by cell titer glo assay; assay type: functional, cell-based; how it was run: as §3
# [8] = test system: NCI-H358; assay: Antiproliferative activity against human NCI-H358 cells assessed as inhibition of cell viability measured for 6 to 7 days by cell titer glo assay; assay type: functional, cell-based; how it was run: as §3
# [9] = test system: SU-DHL10; assay: Antiproliferative activity against human SU-DHL-10 cells assessed as inhibition of cell viability measured for 6 to 7 days by cell titer glo assay; assay type: functional, cell-based; how it was run: as §1
# [10] = Toxicity in SCID nude mouse xenografted with human A549 cells assessed as body weight loss at 25 to 100 mg/kg, ip administered once daily for 5 consecutive days with 2 days off scheduled for 3 cycles measured upto 60 days relative to control; assay type: organism-based; details: in vivo, 1440 h, dose 25-100 mg/kg, time < 60 day
# [11] = biological target: Aurora kinase C (Homo sapiens) (UniProt Q9UQB9); assay: Binding affinity to Aurora C (unknown origin) assessed as dissociation half life
# [12] = test system: SR; assay: Antiproliferative activity against human SR cells assessed as inhibition of cell viability measured for 6 to 7 days by cell titer glo assay; assay type: functional, cell-based; how it was run: as §1
# [13] = test system: L-428; assay: Antiproliferative activity against human L-428 cells assessed as inhibition of cell viability measured for 6 to 7 days by cell titer glo assay; assay type: functional, cell-based; how it was run: as §3
# [14] = Antiproliferative activity against human DND41 cells assessed as inhibition of cell viability measured for 6 to 7 days by cell titer glo assay; assay type: functional, cell-based; how it was run: as §2
# [15] = test system: PANC-1; assay: Antiproliferative activity against human PANC-1 cells assessed as inhibition of cell viability measured for 6 to 7 days by cell titer glo assay; assay type: functional, cell-based; how it was run: as §1
# [16] = Antiproliferative activity against human MEC-1 cells assessed as inhibition of cell viability measured for 6 to 7 days by cell titer glo assay; assay type: functional, cell-based; details: MEC1; how it was run: as §3
# [17] = test system: CRO-AP2; assay: Antiproliferative activity against human CRO-AP2 cells assessed as inhibition of cell viability measured for 6 to 7 days by cell titer glo assay; assay type: functional, cell-based; how it was run: as §2
# [18] = test system: DU-145; assay: Antiproliferative activity against human DU-145 cells assessed as inhibition of cell viability measured for 6 to 7 days by cell titer glo assay; assay type: functional, cell-based
# How it was run: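 Cells plated in recommended growth medium, held overnight at 37°C in 5% CO2, then given serial dilutions of inhibitor; a T=0 set read with CellTiter-Glo at dosing. Luminescent viability read after 6–7 d exposure.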
# [19] = Toxicity in SCID nude mouse xenografted with human SW620 cells assessed as drug tolerance at 25 to 100 mg/kg, ip administered once daily for 5 consecutive days with 2 days off scheduled for 3 cycles measured upto 60 days; assay type: organism-based, SW-620; details: in vivo, 1440 h, dose 25-100 mg/kg, time < 60 day
# [20] = Antiproliferative activity against human A375P cells assessed as inhibition of cell viability measured for 6 to 7 days by cell titer glo assay; assay type: functional, cell-based; how it was run: as §2
# [21] = Toxicity in SCID nude mouse xenografted with human SW620 cells assessed as body weight loss at 25 to 100 mg/kg, ip administered once daily for 5 consecutive days with 2 days off scheduled for 3 cycles measured upto 60 days relative to control; assay type: organism-based, SW-620; details: in vivo, 1440 h, dose 25-100 mg/kg, time 60 day
# [22] = test system: HL-60; assay: Antitumor activity in human HL-60 cells xenografted in SCID mouse assessed as median survival time at 25 mg/kg, ip administered once daily for 5 consecutive days with 2 days off scheduled for 2 cycles measured upto 120 days; assay type: functional; details: time <= 120 day
# [23] = test system: NCI-H460; assay: Antitumor activity in human NCI-H460 cells xenografted in nude mouse assessed as reduction in tumor growth at 25 to 100 mg/kg, ip administered once daily for 5 consecutive days with 2 days off scheduled for 3 cycles measured upto 60 days; details: dose 25-100 mg/kg, time 60.0 day
# [24] = test system: MEG-01; assay: Antiproliferative activity against human MEG-01 cells assessed as inhibition of cell viability measured for 6 to 7 days by cell titer glo assay; assay type: functional, cell-based; how it was run: as §3
# [25] = test system: MC116; assay: Antiproliferative activity against human MC116 cells assessed as inhibition of cell viability measured for 6 to 7 days by cell titer glo assay; assay type: functional, cell-based; how it was run: as §3
# [26] = test system: CMK; assay: Antiproliferative activity against human CMK cells assessed as inhibition of cell viability measured for 6 to 7 days by cell titer glo assay; assay type: functional, cell-based; how it was run: as §2
# [27] = Antiproliferative activity against human OCI-M1 cells assessed as inhibition of cell viability measured for 6 to 7 days by cell titer glo assay; assay type: functional, cell-based; how it was run: as §1
# [28] = test system: A549; assay: Effect on cell cycle distribution in human A549 cells assessed as increase in sub-2N DNA content at 2 to 5000 nM incubated for 24 to 72 hrs by flow cytometry based analysis; assay type: functional; details: dose 2-5000 nM, time 24-72 hrs
# [29] = Toxicity in SCID nude mouse xenografted with human K562 cells assessed as drug tolerance at 100 mg/kg, ip administered once daily for 5 consecutive days with 2 days off scheduled for 3 cycles measured upto 60 days; assay type: organism-based; details: in vivo, 1440 h, time < 60 day
# [30] = test system: OVCAR-8; assay: Antiproliferative activity against human OVCAR-8 cells assessed as inhibition of cell viability measured for 6 to 7 days by cell titer glo assay; assay type: functional, cell-based; how it was run: as §1
# [31] = test system: OVCAR-4; assay: Antiproliferative activity against human OVCAR-4 cells assessed as inhibition of cell viability measured for 6 to 7 days by cell titer glo assay; assay type: functional, cell-based; how it was run: as §1
# Aurora kinase C (Homo sapiens), sequence (Q9UQB9 whole entry): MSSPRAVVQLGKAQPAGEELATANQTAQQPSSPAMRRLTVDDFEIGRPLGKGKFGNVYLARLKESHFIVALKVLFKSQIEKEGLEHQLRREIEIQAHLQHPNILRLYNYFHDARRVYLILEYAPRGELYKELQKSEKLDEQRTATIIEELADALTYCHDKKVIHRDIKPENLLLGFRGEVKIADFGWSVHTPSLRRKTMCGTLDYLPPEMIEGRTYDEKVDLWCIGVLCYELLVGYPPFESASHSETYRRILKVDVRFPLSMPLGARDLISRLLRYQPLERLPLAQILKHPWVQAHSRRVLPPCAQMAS
structure (smiles),measurement,setting,value
CCn1cc(-c2ccnc3[nH]c(-c4cccc(CN(C)C)c4)cc23)c(-c2ccc(NC(=O)N(C)C)cc2)n1 [GSK-1070916],EC50,[1],11 nM
same,Activity,[2],inactive
same,EC50,[3],10 nM
same,EC50,[4],5 nM
same,EC50,[5],5 nM
same,EC50,[6],8 nM
same,EC50,[7],4 nM
same,EC50,[8],4 nM
same,EC50,[9],15 nM
same,Activity,[10],< 15%
same,T1/2,[11],4.5 h
same,EC50,[12],3 nM
same,EC50,[13],31 nM
same,EC50,[14],787 nM
same,EC50,[15],13 nM
same,EC50,[16],10 nM
same,EC50,[17],3 nM
same,EC50,[18],15 nM
same,Activity,[19],Non-Toxic
same,EC50,[20],7 nM
same,Activity,[21],< 15%
same,MST,[22],57 days
same,Activity,[23],inactive
same,EC50,[24],44 nM
same,EC50,[25],8 nM
same,EC50,[26],27 nM
same,EC50,[27],20 nM
same,Activity,[28],Active
same,Activity,[29],Toxic
same,EC50,[30],30 nM
same,EC50,[31],11 nM
